# Measurements reported in paper PMC4445677 (Journal of the American Chemical Society, 2014).
# “Also recorded” adds a separate entry of the source.
# Tests used:
# WT-ARTD1 = test: Auto-ADP-ribosylation by click conjugation to biotin-azide reporter, WT-ARTD1; assay type: biochemical, human; settings: NAD+ analogue as substrate; up to 250 μM for 5-Et-6-a-NAD+
# KA-ARTD1 = test: Auto-ADP-ribosylation by click conjugation to biotin-azide reporter, KA-ARTD1; assay type: biochemical, human; settings: NAD+ analogue as substrate; increasing concentrations
# WT-ARTD6 = settings: up to 250 μM
# KA-ARTD2 = test: Auto-ADP-ribosylation, KA-ARTD2; assay type: biochemical, human; settings: lysine to alanine mutant
# WT-ARTD2 = test: Auto-ADP-ribosylation, WT-ARTD2; assay type: biochemical, human; settings: up to 250 μM
# KA-ARTD6 = settings: lysine to alanine mutant
# [1] = system: nuclear extracts from human embryonic kidney (HEK) 293T cells; test: Labeling of ADP-ribosylation protein targets in nuclear extracts; assay type: biochemical; settings: HEK 293T nuclear extracts; for protein labeling in nuclear extracts, NAD+ analogue alone: endogenous ARTDs only, 5-Et-6-a-NAD+ 250 μM, 6-a-NAD+ 100 μM
# Outline: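 Nuclear extracts from human HEK 293T cells are treated with a modified NAD+ analogue (250 μM), either alone or with added KA-ARTD1. Parent 6-a-NAD+ alone on extract serves as the positive control for ADP-ribose detection. Labelled targets are detected by click chemistry with biotin–azide and immunoblot, using a Ponceau S-stained membrane as the loading control.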
# [2] = target: wild-type ARTD1 (WT-ARTD1) (Homo sapiens, UniProt P09874); test: Inhibition of ADP-ribose transfer to Histone H1 using 6-a-NAD+; assay type: biochemical
# K903A ARTD1 (KA-ARTD1) = K903A ARTD1 (KA-ARTD1) (Homo sapiens, UniProt P09874, K903A); test: as above; assay type: biochemical
# Chain of K903A ARTD1 (KA-ARTD1) (P09874 whole entry K903A): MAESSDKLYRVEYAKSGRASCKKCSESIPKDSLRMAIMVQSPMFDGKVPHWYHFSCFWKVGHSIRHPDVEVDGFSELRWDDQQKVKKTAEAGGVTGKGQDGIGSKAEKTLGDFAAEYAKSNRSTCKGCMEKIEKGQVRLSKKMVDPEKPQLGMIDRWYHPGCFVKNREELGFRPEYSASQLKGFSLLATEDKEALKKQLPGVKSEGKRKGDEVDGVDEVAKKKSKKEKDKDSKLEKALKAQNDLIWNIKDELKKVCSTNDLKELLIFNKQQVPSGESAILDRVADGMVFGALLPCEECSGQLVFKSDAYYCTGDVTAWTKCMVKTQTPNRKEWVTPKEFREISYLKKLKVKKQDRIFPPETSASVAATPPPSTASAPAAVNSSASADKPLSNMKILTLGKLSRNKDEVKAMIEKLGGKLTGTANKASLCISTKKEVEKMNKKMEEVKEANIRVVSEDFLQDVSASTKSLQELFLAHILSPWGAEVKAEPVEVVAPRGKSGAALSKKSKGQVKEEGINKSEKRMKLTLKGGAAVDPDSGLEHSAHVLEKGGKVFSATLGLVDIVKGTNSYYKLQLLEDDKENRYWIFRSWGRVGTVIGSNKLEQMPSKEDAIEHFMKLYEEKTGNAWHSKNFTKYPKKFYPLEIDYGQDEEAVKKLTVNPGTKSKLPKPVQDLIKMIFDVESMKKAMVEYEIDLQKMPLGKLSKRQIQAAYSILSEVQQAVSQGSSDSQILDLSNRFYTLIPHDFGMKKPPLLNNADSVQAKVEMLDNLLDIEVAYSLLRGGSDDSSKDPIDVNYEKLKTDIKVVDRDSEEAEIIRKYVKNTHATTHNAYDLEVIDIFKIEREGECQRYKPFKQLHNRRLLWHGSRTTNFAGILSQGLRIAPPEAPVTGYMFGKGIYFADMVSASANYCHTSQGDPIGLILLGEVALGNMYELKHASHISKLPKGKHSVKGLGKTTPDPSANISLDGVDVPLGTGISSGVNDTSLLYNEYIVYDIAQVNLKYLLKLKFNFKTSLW
# Chain of wild-type ARTD1 (WT-ARTD1) (P09874 whole entry): as the sequence (P09874 whole entry K903A) above, with A903K counted along it
Compound,auto-ADPr (modification) of WT-ARTD1 (WT-ARTD1),auto-ADPr (modification) of KA-ARTD1 (KA-ARTD1),modification of WT-ARTD6 (WT-ARTD6),modification of KA-ARTD2 (KA-ARTD2),modification of WT-ARTD2 (WT-ARTD2),modification of KA-ARTD6 (KA-ARTD6),protein labeling in nuclear extracts in the presence of KA-ARTD1 ([1]; 250 μM plus KA-ARTD1),"protein labeling in nuclear extracts, NAD+ analogue alone [1]",IC50 [2],IC50 (K903A ARTD1 (KA-ARTD1)),selectivity for KA-ARTD1 over WT-ARTD1 (K903A ARTD1 (KA-ARTD1); ratio of IC50 values WT-ARTD1 / KA-ARTD1)
5-Et-6-a-NAD^+,no modification of WT-ARTD1 was detected,only mono-ADPr of KA-ARTD1; also recorded: resulted in auto-ADPr of KA-ARTD1,no modification,conferred sensitivity,no modification,conferred sensitivity,extensive labeling,no labeling was detected,–,–,–
"6-alkyne-NAD^+ [6-a-NAD^+, reference compound]",extensive poly-ADPr of WT-ARTD1,only mono-ADPr of KA-ARTD1,–,–,–,–,–,labeling of several proteins,–,–,–
CCc1cncc(C(N)=O)c1 [5-ethyl-nicotinamide],–,–,–,–,–,–,–,–,2360 ± 368 µM,165 ± 11 µM,14 fold
